Measurements from ChEMBL document CHEMBL2331371, “Natural products inspired synthesis of neuroprotective agents against H₂O₂-induced cell death” (Bioorg Med Chem Lett, 2013).
The source made the active and inactive calls. No cut-off for these calls is given here.

Tests used:
[1] = test system: PC-12; assay: Effect on Na+/K+ ATPase activity in rat PC12 cells assessed as inorganic phosphate liberation using ATP as substrate at 50 uM after 1 hr by colorimetric analysis; format: cell-based
Method in brief: (§1)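 Adherent PC12 cells exposed 1 h to 50 µM compound, either alone or together with 100 µM H2O2, then harvested. ATPase assayed in two parallel runs, total and ouabain-insensitive. Inorganic phosphate formed in 30 min quantified colorimetrically; Na+/K+-ATPase activity taken as the difference without versus with ouabain. Triplicate experiments; means ± SEM, Student t-test.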

[2] = test system: PC-12; assay: Neuroprotective activity against H2O2-induced oxidative stress in rat PC12 cells assessed as increase in cell viability treated for 6 hrs prior to H2O2 addition measured after 18 hrs by Synergy Hybrid H1 reader analysis; format: functional, cell-based
Method in brief: (§2)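 PC12 cells pretreated 6 h with compound at 0.1, 1, 10, 50, 100 or 150 µM, then challenged with 100 µM H2O2 for a further 18 h. Untreated cells served as 100% survival. Cells harvested for viability assay. Triplicates with three separate culture batches; means ± SEM, Student t-test, p<0.05.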

[3] = test system: PC-12; assay: Neuroprotective activity against H2O2-induced oxidative stress in rat PC12 cells assessed as increase in cell viability at 0.1 to 10 uM treated for 6 hrs prior to H2O2 addition measured after 18 hrs by Synergy Hybrid H1 reader analysis; format: functional, cell-based; method in brief: as §2
[4] = test system: PC-12; assay: Inhibition of H2O2-induced decrease in Na+/K+ ATPase activity in rat PC12 cells assessed as increase in inorganic phosphate liberation using ATP as substrate at 50 uM after 1 hr by colorimetric analysis in presence H2O2; format: cell-based; method in brief: as §1
[5] = test system: PC-12; assay: Neuroprotective activity against H2O2-induced oxidative stress in rat PC12 cells assessed as increase in cell viability at 0.1 to 150 uM treated for 6 hrs prior to H2O2 addition measured after 18 hrs by Synergy Hybrid H1 reader analysis; format: functional, cell-based
Method in brief: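 PC12 cells pretreated 6 h with test agent (0.1, 1, 10, 50, 100, 150 µM), then 100 µM H₂O₂ added for a further 18 h. Untreated cells set as 100% survival; H₂O₂-only cells as injury control. Cells then harvested for viability assay. Triplicate runs over three separate culture batches; means ± SEM, Student t-test, p < 0.05.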

Compound | Activity [1] | Activity [2] | Activity [3] | inhibition [4] | Activity [5]
C[C@]12CCCC[C@@]1(O)C(=O)C=C2c1ccoc1 | inactive | Dose-dependent effect | Active |  | 
C[C@]12CCCC[C@@]1(O)OC(=O)C=C2c1ccoc1 | inactive | Dose-dependent effect |  | Active | 
C[C@]12CCCC[C@@]1(O)C(=O)CC2c1ccoc1 (single isomer, unassigned) | inactive |  |  |  | Active
C[C@]12CCCC[C@H]1C(=O)C=C2c1ccoc1 | inactive | Dose-dependent effect | Active | Active | 
C[C@]12CCCC[C@@]1(O)C(=O)C=C2c1ccco1 | inactive |  |  | Active | Active
C[C@]12CCCC[C@@]1(O)C(=O)C[C@H]2c1ccco1 | inactive | Dose-dependent effect |  | Active | 
